According to ChEMBL document CHEMBL1208664, “Structure-activity relationship studies of acridones as potential antipsoriatic agents. 1. Synthesis and antiproliferative activity of simple N-unsubstituted 10H-acridin-9-ones against human keratinocyte growth” (Eur J Med Chem, 2010):

What was measured:
HaCaT [1] = assay: Antiproliferative activity against human HaCaT cells assessed as LDH release at 2 uM after 4 hrs by UV method
HaCaT [2] = assay: Antiproliferative activity against human HaCaT cells after 48 hrs by phase contrast microscopy; type: functional, cell-based
How it was run: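 HaCaT keratinocytes were treated for 48 h, then dispersed cells were counted under phase-contrast microscopy. Inhibition = (1 − test/control) × 100, with test mean N=3 against control N=6–8. Significance was by Student's t-test.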

[3] = test system: Radical scavenging activity; assay: Antioxidant activity assessed as DPPH free radical scavenging activity after 30 mins; type: functional; conditions: in the assay text read “after 20 mins” for “after 30 mins”
How it was run: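 Test compound in EtOH was mixed with an equal volume of DPPH in EtOH. The mix was shaken 30 s, held in the dark at RT for 20 min, shaken again 30 s, and the drop in absorbance at 520 nm was read. Scavenging % = (1 − test/control absorbance) × 100, with test N=3 and control N=8. EC50 came from nonlinear regression. NDGA and α-tocopherol were positive controls.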

Row | Compound | EC50 [3] [µM] | IC50 [3] [µM] | Activity (HaCaT [1]) [mU/ml] | IC50 (HaCaT [2]) [µM]
1 | COc1ccc(O)c2c(=O)c3c(O)cccc3[nH]c12 | > 60 |  |  | > 50
2 | Cc1cc(O)c2c(=O)c3ccccc3[nH]c2c1 |  |  |  | > 50
3 | COc1cc(O)c2c(=O)c3ccccc3[nH]c2c1 |  |  |  | 46.3
4 | COc1ccc2c(=O)c3c(OC)cccc3[nH]c2c1 |  |  |  | > 50
5 | COc1ccc2[nH]c3ccccc3c(=O)c2c1 |  |  |  | > 50
6 | COc1cc(O)c2c(O)c3cccc(OC)c3nc2c1 |  |  |  | 34.3
7 | COc1cc(OC)c2c(=O)c3ccccc3[nH]c2c1 |  |  |  | > 50
8 | O=c1c2ccccc2[nH]c2cc(OCc3ccccc3)cc(O)c12 |  |  |  | 47.8
9 | COc1ccc2[nH]c3cccc(OC)c3c(=O)c2c1 |  |  |  | > 50
10 | O=c1c2ccccc2[nH]c2cc(OCCc3ccccc3)cc(O)c12 |  |  |  | 21
11 | O=C1c2c(O)cccc2Cc2cccc(O)c21 [ANTHRALIN] | 16.7 |  | 122.8 | 
12 | COc1cccc2c(O)c3c(O)cc(O)cc3nc12 |  |  |  | 21.3
13 | O=C(Oc1cccc2[nH]c3ccccc3c(=O)c12)c1ccccc1 | > 60 |  |  | 12.4
14 | Cc1cc(O)cc2[nH]c3ccccc3c(=O)c12 |  |  |  | 27.3
15 | Cc1c(C)c2c(c(C)c1O)CC[C@@](C)(CCC[C@H](C)CCC[C@H](C)CCCC(C)C)O2 [ALPHA-TOCOPHEROL] |  | 8.2 |  | 
16 | COc1cc(OC)c2c(=O)c3c(OC)cccc3[nH]c2c1 |  |  |  | 45.3
17 | CC(=O)Oc1cccc2[nH]c3ccccc3c(=O)c12 |  |  |  | 21.5
18 | COc1cccc2[nH]c3cc(O)cc(O)c3c(=O)c12 |  |  |  | 28.3
19 | COc1cccc2[nH]c3cccc(OC)c3c(=O)c12 |  |  |  | > 50
20 | Cc1cccc2c(O)c3c(O)cc(O)cc3nc12 |  |  |  | > 50
21 | Cc1cccc2nc3cc(O)cc(O)c3c(O)c12 | > 60 |  | 71.5 | 0.8
22 | CC(Cc1ccc(O)c(O)c1)C(C)Cc1ccc(O)c(O)c1 (stereo not given) [NORDIHYDROGUAIARETIC ACID] |  | 4.2 |  | 
23 | COc1ccc(OC)c2c(=O)c3c(OC)cccc3[nH]c12 | > 60 |  |  | > 50
24 | Cc1ccc2c(=O)c3c(O)cc(O)cc3[nH]c2c1 |  |  |  | > 50
25 | O=c1c2ccccc2[nH]c2cc(O)ccc12 |  |  |  | > 50
26 | COc1ccc2c(=O)c3ccccc3[nH]c2c1 |  |  |  | > 50

Second part, led by results:

Row | EC50 [3] [µM] | IC50 [3] [µM] | Compound | Activity (HaCaT [1]) [mU/ml] | IC50 (HaCaT [2]) [µM]
27 | 8.8 |  | O=c1c2ccccc2[nH]c2c(O)ccc(O)c12 | 61.2 | 10
28 | 7.7 |  | COc1ccc(N)c2[nH]c3ccccc3c(=O)c12 |  | > 50
29 | > 60 |  | O=C(c1ccccc1)c1ccc2[nH]c3ccccc3c(=O)c2c1O | 88.9 | 1.6
30 | > 60 |  | O=c1c2ccccc2[nH]c2c(Cl)ccc(O)c12 |  | 26.3
31 | > 60 |  | NC(=O)c1ccc(O)c2c(=O)c3ccccc3[nH]c12 | 68.1 | 4.7
32 | > 60 |  | CC(=O)c1ccc2[nH]c3ccccc3c(=O)c2c1O |  | 17.1
33 | > 60 |  | COc1ccc(C(=O)O)c2[nH]c3ccccc3c(=O)c12 |  | > 50
34 | > 60 |  | COc1cccc2[nH]c3ccccc3c(=O)c12 |  | > 50
35 | > 60 |  | COc1ccc(OC)c2c(=O)c3ccccc3[nH]c12 |  | > 50
36 | > 60 |  | O=c1c2ccc(O)cc2[nH]c2cccc(O)c12 | 77.7 | 4.5
37 | > 60 |  | COC(=O)c1ccc(OC)c2c(=O)c3ccccc3[nH]c12 | 63.7 | 10.8
38 | > 60 |  | COc1ccc(O)c2c(=O)c3ccccc3[nH]c12 |  | 17.5
39 | > 60 |  | N#Cc1ccc(O)c2c(=O)c3ccccc3[nH]c12 |  | 27.9
40 | > 60 |  | COc1ccc(Cl)c2[nH]c3ccccc3c(=O)c12 |  | 43.8
41 | > 60 |  | O=c1c2c(O)cccc2[nH]c2cc(O)cc(O)c12 | 69.3 | 2
42 | > 60 |  | O=c1c2c(O)cccc2[nH]c2cccc(O)c12 |  | 39.5

Row | EC50 [3] [µM] | IC50 [3] [µM] | Compound | Activity (HaCaT [1]) [mU/ml] | IC50 (HaCaT [2]) [µM]
43 | > 60 |  | COc1ccc([N+](=O)[O-])c2[nH]c3ccccc3c(=O)c12 |  | > 50
44 | > 60 |  | COc1cccc2c(=O)c3ccccc3[nH]c12 |  | > 50
45 | > 60 |  | O=c1c2ccccc2[nH]c2cccc(O)c12 |  | > 50
46 | > 60 |  | Cc1ccc(O)c2c(=O)c3ccccc3[nH]c12 |  | 25.7
47 | > 60 |  | O=c1c2ccccc2[nH]c2cc(O)cc(O)c12 |  | 19.8
48 | > 60 |  | COc1ccc(C(N)=O)c2[nH]c3ccccc3c(=O)c12 | 66.5 | 8.8
49 | > 60 |  | O=c1c2ccccc2[nH]c2c([N+](=O)[O-])ccc(O)c12 |  | 47.3
50 | 3.9 |  | O=c1c2cc(O)ccc2[nH]c2cccc(O)c12 |  | 48.8
51 | > 60 |  | O=C(O)c1ccc(O)c2c(=O)c3ccccc3[nH]c12 |  | 49.2
52 | > 60 |  | COc1ccc(C#N)c2[nH]c3ccccc3c(=O)c12 |  | > 50
53 | 6.8 |  | O=c1c2ccccc2[nH]c2c(O)cccc12 |  | > 50
54 | > 60 |  | COC(=O)c1ccc(O)c2c(=O)c3ccccc3[nH]c12 | 58.8 | 5.2
55 | > 60 |  | COc1ccc(C)c2[nH]c3ccccc3c(=O)c12 |  | 46.7
56 | 2.7 |  | O=c1c2ccccc2[nH]c2ccc(O)cc12 |  | > 50
57 | 7.6 |  | Nc1ccc(O)c2c(=O)c3ccccc3[nH]c12 |  | > 50
58 | 15 |  | O=c1c2cccc(O)c2[nH]c2cc(O)cc(O)c12 | 69.9 | 8.4
